A selection: hits, their analogues and other compounds. The true share with any hit is near 3.8%.
MrgX1 agonist: agonists of human MrgX1 receptor; Q96LB2; MrgX1-HEK293 cells, Fluo-4 calcium fluorescence, agonist mode; stronger effect = higher value; B-score at 10 µM; hit rate 0.44% among 310,000; AID 588627;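 active = calcium response B-score plate-corrected fluorescence ratio at least 3 library SD, with starting fluorescence B-score inside 5 SD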
Target sequence (Q96LB2 whole entry, looked up): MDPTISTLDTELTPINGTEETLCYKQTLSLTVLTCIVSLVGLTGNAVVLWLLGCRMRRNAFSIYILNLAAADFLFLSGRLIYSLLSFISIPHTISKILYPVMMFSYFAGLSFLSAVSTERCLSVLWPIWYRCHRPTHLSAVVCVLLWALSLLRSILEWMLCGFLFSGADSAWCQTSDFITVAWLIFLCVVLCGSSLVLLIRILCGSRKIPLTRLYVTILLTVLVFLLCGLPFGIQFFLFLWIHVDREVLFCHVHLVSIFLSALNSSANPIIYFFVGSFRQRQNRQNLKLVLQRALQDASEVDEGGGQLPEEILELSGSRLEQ
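Test system: HEK293 cells stably expressing human MrgX1 receptor; Input: fifteen thousand cells per well; Dosing: compound delivered in addition one of three; Schedule: overnight seeding, then 1 h dark dye loading; Technique: Fluo-4 NW calcium fluorescence; Measure: B-scored fluorescence response ratio; Controls: positive and negative controls per plate.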
MrgX1 allo act: human MrgX1 positive allosteric modulation, primary screen; Q96LB2; MrgX1-HEK293, Fluo-4 calcium flux, FDSS; stronger effect = higher value; B-score at 10 µM; hit rate 0.63% among 310,000;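 active = plate-corrected calcium response at least 3 library SD above typical, normal starting fluorescence, not activating the receptor alone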;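 also: compound read alongside a low EC10 to EC30 dose of BAM8-22 agonist; peak minus trough fluorescence over baseline measured at the second addition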
Hep lipid drop: modulators of hepatic lipid droplet formation. inhibition, % at 6.5 µM. hit rate 0.4% among 240,000. AML12 mouse hepatocytes, oleate lipid droplets, BODIPY imaging;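 active = lipid droplet intensity inhibited by at least 50%, with more than 500 cells counted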
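Assay system: AML12 hepatocytes (mouse); Probe or stimulus: oleic acid at 100 µM to induce lipid droplet formation; Dosing: compound at 6.5 µM only; Schedule: compound with oleate, overnight; Detection: fluorescence imaging, 20x objective, two fields per well; Measure: % inhibition of lipid droplet signal.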
RGS4 block: human RGS4 inhibition; P49798; HEK293 M3R/RGS4 inducible, Fluo-4 calcium flux; stronger effect = higher value; triggered by carbachol at its EC20; B-score at 10 µM; hit rate 0.45% among 310,000; AID 463165;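 active = B-score, a plate-corrected calcium signal, over three deviations above library mean, with baseline fluorescence within five deviations of library mean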;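 also: RGS4 expression induced by doxycycline in cells with stable M3 receptor; B-score is computed from the integrated fluorescence ratio over baseline after carbachol; higher B-score means a larger calcium signal and so more RGS4 inhibition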
Target sequence (P49798 whole entry, looked up): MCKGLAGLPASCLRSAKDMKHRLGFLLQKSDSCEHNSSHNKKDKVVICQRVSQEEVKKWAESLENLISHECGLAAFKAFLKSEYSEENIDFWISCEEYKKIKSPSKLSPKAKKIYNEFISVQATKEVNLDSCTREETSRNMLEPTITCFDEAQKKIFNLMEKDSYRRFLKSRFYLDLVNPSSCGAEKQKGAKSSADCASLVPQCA
RGS4 pot: potentiators or activators of RGS4; HEK293 M3R/inducible RGS4, carbachol calcium flux Fluo4; stronger effect = lower value; AID 463111; B-score at 10 µM; hit rate 0.92% among 310,000;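 active = B-score of the integrated calcium signal more than 4 SD below the library mean, with starting fluorescence not abnormally high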;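 also: negative B-score means reduced calcium response which marks RGS4 activation or potentiation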
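test system = HEK293 cells with stable M3R and inducible RGS4 | schedule = recording 10 s baseline at 1 Hz, 100 s post-agonist | technique = Fluo4-AM (2 µM) calcium-flux fluorescence, kinetic read | measure = Agonist-evoked peak-minus-minimum fluorescence over baseline, integrated ratio, B score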
MrgX1 antag: antagonists of human MrgX1 receptor. Q96LB2. MRGX1-HEK293 calcium flux, Fluo-4, BAM8-22 antagonism; stronger effect = lower value. B-score at 10 µM. hit rate 1.3% among 310,000;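 active = calcium-response B-score plate-corrected more than 3 library SD below zero, starting fluorescence within 5 deviations, no agonist response on first addition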;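 also: peak minus trough fluorescence over baseline after final BAM8-22 challenge near maximal dose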
MrgX1 allo conf: confirmation of human MrgX1 receptor positive allosteric modulators. shares compounds with MrgX1 allo act. MrgX1-HEK293, Fluo-4 calcium fluorescence, FDSS. activation (ratio percentage), % at 10 µM. hit rate 13% among 1,200. AID 602413;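 active = ratio at least 3 SD above the weak peptide control, stable starting fluorescence, no direct agonism earlier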;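 also: compound followed by low BAM8-22 agonist challenge near EC20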
MrgX1 antag conf: confirmation of human MrgX1 receptor antagonists; shares compounds with MrgX1 antag; MrgX1-HEK293, BAM8-22 calcium flux, Fluo-4; stronger effect = lower value; remaining BAM8-22 calcium response % of control (stronger effect = lower value), % at 10 µM; hit rate 19% among 2,300; AID 602420;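 active = remaining agonist calcium response no higher than 100% minus 3 SD of agonist-only control wells, with starting fluorescence near control levels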;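 also: agonist BAM8-22 given at a near maximal EC90 to ECmax level; peak minus minimum fluorescence divided by baseline after agonist addition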
HEK293 Ca flux: counter-screen for MrgX1 antagonists: effect in parental HEK293 cells. hit rate 2% among 4,000. shares compounds with MrgX1 antag. Fluo-4 calcium fluorescence, FDSS. fluorescence ratio F(max-min)/F0 at 10 µM;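 active = duplicate-averaged calcium fluorescence ratio at least three times the standard deviation of buffer wells, a nonspecific response in parental cells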
HEK293 Ca counter: counter-screen for MrgX1 allosteric activators: effect in parental HEK293 cells; shares compounds with MrgX1 antag; parental HEK293 calcium flux, Fluo-4 fluorescence ratio; stronger effect = higher value; fluorescence ratio F(max-min)/F0 at 10 µM; hit rate 0.4% among 4,000;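 active = calcium fluorescence ratio, averaged over duplicates, at least 3 SD of the buffer-well ratio, meaning a nonspecific response in receptor-free cells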;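 also: untransfected parental HEK293 lacking MrgX1 used as counterscreen for MrgX1 allosteric activators; fluorescence change taken during the second addition on a kinetic imager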
HEK293 Ca cntr2: MrgX1 activator counter-screen hit in parental HEK293 cells | shares compounds with MrgX1 antag | Fluo-4 calcium fluorescence (FDSS); stronger effect = higher value | fluorescence ratio F(max-min)/F0 at 10 µM | hit rate 8.7% among 4,000;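 active = calcium fluorescence ratio at least three times the spread of buffer wells, meaning a non-specific response in parental cells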
A number is an active result; . = inactive; / = no result given.

SMILES	MrgX1 agonist	MrgX1 allo act	Hep lipid drop	RGS4 block	RGS4 pot	MrgX1 antag	MrgX1 allo conf	HEK293 Ca flux	HEK293 Ca counter	HEK293 Ca cntr2	others
COc1ccccc1N(CC(=O)NCCSc1ccc(Cl)cc1)S(C)(=O)=O	.	.	.	.	.	.	/	/	/	/
O=C(Nc1ccc(F)c(Cl)c1)N1CCCC1	.	13	.	.	.	.	.	.	.	.
COC(=O)c1ccccc1NC(=O)C1CC(=O)N(C2CCCCC2)C1 (stereo not drawn)	.	.	/	.	.	.	/	/	/	/
Cc1ccc(S(=O)(=O)N(CC(=O)Nc2cccc(C(F)(F)F)c2)C(=O)N2CCN(C)CC2)cc1	.	.	/	.	.	.	/	/	/	/
CC1(C)Cc2cccc(Oc3ccc(S(=O)(=O)N4CCCCC4)cn3)c2O1	.	11.3	.	.	.	.	.	.	.	.
CC1Sc2ccc(S(=O)(=O)N3CCC(C(=O)NCC(C)c4ccccc4)CC3)cc2NC1=O (stereo not drawn)	.	.	.	.	.	.	/	/	/	/
Cc1cccc(C)c1NC(=O)CN(C)C(=O)c1ccc2nc[nH]c2c1	.	.	/	.	.	.	/	/	/	/
CC(C)CNC(=O)COC(=O)CNC(=O)c1cc(Cl)cc([N+](=O)[O-])c1	.	.	.	.	.	.	/	/	/	/
CCN=c1scc(-c2ccc3c(c2)NC(=O)CO3)n1N=C1CCCC1	.	.	/	.	.	.	/	/	/	/
CCOC(=O)c1[nH]c(C)c(C(=O)OCC(=O)N(C)C2CCS(=O)(=O)C2)c1C (stereo not drawn)	.	.	.	.	.	.	/	/	/	/
CCOc1ccc(NC(=O)C[n+]2ccc(N(C)C)cc2)cc1	.	.	.	.	.	.	/	/	/	/
Cc1cc(Cl)ccc1OC(C)C(=O)Nc1ccc(S(=O)(=O)Nc2cnc3ccccc3n2)cc1 (stereo not drawn)	.	7.59	/	.	.	-6.74	.	.	.	.	MrgX1 antag conf=81.0%
Cc1ccc(-c2csc(NC(=O)CN3C(=O)CCC3=O)n2)cc1	.	.	.	.	.	.	/	/	/	/
COc1ccc(NC(=O)c2nc[nH]c2C(=O)N2CCN(C(=O)OC(C)(C)C)CC2)cc1	.	.	.	.	.	-7.66	/	.	.	.	MrgX1 antag conf=.
CCOC(=O)N1CCN(C(=O)c2ccccc2N(C)S(C)(=O)=O)CC1	.	.	.	.	.	-7.64	/	.	.	.	MrgX1 antag conf=.
Cc1cc(=O)oc2c3c(cc(OCC(=O)NC(Cc4ccc(Cl)cc4)C(=O)O)c12)OC(C)(C)CC3 (stereo not drawn)	.	.	/	.	.	.	/	/	/	/
CC(=O)Nc1ccc(CN2CCN(CC=C(C)C)C(CCO)C2)cc1 (stereo not drawn)	.	.	.	.	.	.	/	/	/	/
O=C1C2CC=CCC2C(=O)N1c1ccc(NCCc2ccc(Cl)cc2)c([N+](=O)[O-])c1 (stereo not drawn)	.	.	.	.	.	.	/	/	/	/
COc1ccccc1CNC(=O)C1CCC(CNc2c(N3CCC(C)CC3)c(=O)c2=O)CC1 (stereo not drawn)	.	6.6	.	.	.	.	.	.	.	.
COc1cccc(OC)c1C(=O)Nc1cccc(-c2nc3ccccc3[nH]2)c1	.	7.1	.	.	.	.	.	.	.	.
COc1ccc(Nc2cc(C)c3ccccc3n2)cc1	.	15.6	.	.	.	.	17.9%	.	.	.
Cc1nn(-c2cccc(Cl)c2)c2nc(-c3ccco3)cc(C(=O)O)c12	.	.	.	.	.	.	/	/	/	/
CC(C)c1ccc(CNCCCSc2ncccn2)cc1	.	.	.	.	.	.	/	/	/	/
CCOc1ccc(-n2c(C)cc(/C=C3/C(=N)N4C(=NC3=O)SN=C4S(C)(=O)=O)c2C)cc1	.	.	.	.	.	.	/	/	/	/
COc1ccc(CCNc2cc(=O)[nH]c(N)n2)cc1	.	.	.	.	.	-6.8	/	.	.	.	MrgX1 antag conf=.
SMILES	MrgX1 agonist	MrgX1 allo act	Hep lipid drop	RGS4 block	RGS4 pot	MrgX1 antag	MrgX1 allo conf	HEK293 Ca flux	HEK293 Ca counter	HEK293 Ca cntr2	others
Cc1ccc2nc(NCCCO)nc(-c3ccccc3)c2c1	.	11	.	.	.	.	.	.	.	.
CC1(C)c2ccccc2-c2nc3ccccc3cc2C1O (stereo not drawn)	.	9.61	.	.	.	.	.	.	.	.
CC1(C)CC(=O)C(C=Nc2ccccc2C(=O)O)=C(O)C1	.	.	/	.	.	.	/	/	/	/
CC1(C)Cc2c(cnn2-c2ccc(F)cc2)C(NC(=O)CN2CCCC2=O)C1 (stereo not drawn)	.	.	.	.	.	.	/	/	/	/
O=C(C(=O)N1CCN(c2ccc(F)cc2)CC1)c1cn(CC(=O)N2CCOCC2)c2ccccc12	.	.	.	.	.	.	/	/	/	/
O=c1[nH][nH]c(-c2ccccc2)c1C=Nc1ccc(C(F)(F)F)cc1	.	.	.	.	.	.	/	/	/	/
COc1cc(/C=C(/C#N)c2nc(-c3cc4ccccc4oc3=O)cs2)cc([N+](=O)[O-])c1O	/	/	.	/	/	/	/	/	/	/
Cc1ccc(Cn2ccnc2C(=O)Nc2ccccc2)cc1	.	9.72	.	.	.	.	.	.	.	.
O=C(CSc1nc(-c2ccccc2)cs1)NCCN1C(=O)CSC1=O	.	10.4	.	.	.	.	.	.	.	.
CCC(C)(C)C1CCc2c(sc(NC(=O)c3ccccc3C(=O)O)c2C#N)C1 (stereo not drawn)	.	8.4	.	.	.	-6.4	.	.	.	57	MrgX1 antag conf=.
CC(=O)c1cccc(NC(=O)C2CC(=O)N(CCc3ccccc3)C2)c1 (stereo not drawn)	.	.	.	.	.	-5.19	/	.	.	.	MrgX1 antag conf=.
COc1ccc(N2CCN(C(=S)NCc3ccccc3)CC2)cc1	.	.	.	.	.	.	/	/	/	/
CN(C(=O)CN1C(=O)C2C3CC(C(Br)C3Br)C2C1=O)C1CCCCC1 (stereo not drawn)	.	.	.	.	.	.	/	/	/	/
CCN1CC2=C(OC(N)=C(C#N)C2c2cccs2)/C(=C/c2cccs2)C1 (stereo not drawn)	.	8.24	.	.	.	.	.	.	.	.
CC1CCCN(CCOc2ccc(Br)cc2)C1 (stereo not drawn)	.	.	.	.	.	.	/	/	/	/
CNC(=O)COC(=O)c1cc2c(s1)CCCC2	.	12.1	.	.	.	.	.	.	.	.
COc1ccc(C(=O)c2cn[nH]c2-c2cc(Cl)ccc2O)cc1	.	.	/	.	.	.	/	/	/	/
CCCc1cc(C(=O)N2CCCC(C(=O)c3cccc4ccccc34)C2)n(C)n1 (stereo not drawn)	.	12	.	.	.	.	.	.	.	.

Assay outcomes from PubChem BioAssay.
